{"source": "ChEMBL document CHEMBL5724801", "about": "“EUbOPEN Chemogenomics Library - Multiplex” (2024)", "system": "HEK-293T", "assay": "Multiplex assay against HEK293T", "assay_type": "toxicity, cell-based", "details": "human", "outline": "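Live cells were stained at seeding with Hoechst33342, BioTracker Green Microtubule Cytoskeleton Dye, MitoTracker Red and Annexin V Alexa Fluor 680, then imaged on a CQ1 microscope at 37°C and 5% CO2 after compound addition. CellPathfinder machine-learning gating split cells into Hoechst high-intensity objects or normal cells. Normal cells were split into healthy, pyknosed or fragmented nuclei, and pyknosed cells into mitotic or apoptotic. Tubulin, mitochondrial-mass and membrane-permeability phenotypes are per cents of healthy-nucleus cells.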", "key": {"[1]": {"details": "12 h, 1 µM, compound concentration 1 uM"}, "[2]": {"details": "12 h, 10 µM, compound concentration 10 uM"}, "[3]": {"details": "24 h, 1 µM, compound concentration 1 uM"}, "[4]": {"details": "24 h, 10 µM, compound concentration 10 uM"}, "[5]": {"details": "48 h, 1 µM, compound concentration 1 uM"}, "[6]": {"details": "48 h, 10 µM, compound concentration 10 uM"}}, "note": "“And” between values parts separate entries of the source, which are not always exact repeats. Identical values can stand only once.", "data": [{"smiles": "CN(C)C(=O)Cn1cc(-c2ccc(-c3nnc4ccccn34)cc2)cn1", "values": [{"measurement": "Population Apoptotic (%)", "setting": "[1]", "result": "31% and 43%"}, {"measurement": "Population Fragmented Nuclei (%)", "setting": "[1]", "result": 7, "unit": "%"}, {"measurement": "Population Healthy Nuclei (%)", "setting": "[1]", "result": "80% and 79%"}, {"measurement": "Population Hoechst High Intensity Objects (%)", "setting": "[1]", "result": "9% and 10%"}, {"measurement": "Population Membrane Permeable-Phenotype (%)", "setting": "[1]", "result": 0, "unit": "%"}, {"measurement": "Population Mitochondria Different-Phenotype (%)", "setting": "[1]", "result": "40% and 59%"}, {"measurement": "Population Mitotic Cells (%)", "setting": "[1]", "result": "68% and 56%"}, {"measurement": "Population Normal (%)", "setting": "[1]", "result": "90% and 89%"}, {"measurement": "Population Pyknosed Nuclei (%)", "setting": "[1]", "result": "11% and 12%"}, {"measurement": "Population Tubulin-Different-Phenotype (%)", "setting": "[1]", "result": "32% and 27%"}, {"measurement": "Total Cell Count", "setting": "[1]", "result": "432 and 337"}, {"measurement": "Population Apoptotic (%)", "setting": "[2]", "result": "32% and 51%"}, {"measurement": "Population Fragmented Nuclei (%)", "setting": "[2]", "result": "9% and 7%"}, {"measurement": "Population Healthy Nuclei (%)", "setting": "[2]", "result": "76% and 80%"}, {"measurement": "Population Hoechst High Intensity Objects (%)", "setting": "[2]", "result": "7% and 8%"}, {"measurement": "Population Membrane Permeable-Phenotype (%)", "setting": "[2]", "result": 0, "unit": "%"}, {"measurement": "Population Mitochondria Different-Phenotype (%)", "setting": "[2]", "result": "61% and 55%"}, {"measurement": "Population Mitotic Cells (%)", "setting": "[2]", "result": "67% and 48%"}, {"measurement": "Population Normal (%)", "setting": "[2]", "result": "92% and 91%"}, {"measurement": "Population Pyknosed Nuclei (%)", "setting": "[2]", "result": "14% and 12%"}, {"measurement": "Population Tubulin-Different-Phenotype (%)", "setting": "[2]", "result": "42% and 18%"}, {"measurement": "Total Cell Count", "setting": "[2]", "result": "427 and 356"}, {"measurement": "Population Apoptotic (%)", "setting": "[3]", "result": "27% and 46%"}, {"measurement": "Population Fragmented Nuclei (%)", "setting": "[3]", "result": "10% and 9%"}, {"measurement": "Population Healthy Nuclei (%)", "setting": "[3]", "result": "77% and 82%"}, {"measurement": "Population Hoechst High Intensity Objects (%)", "setting": "[3]", "result": "6% and 7%"}, {"measurement": "Population Membrane Permeable-Phenotype (%)", "setting": "[3]", "result": 0, "unit": "%"}, {"measurement": "Population Mitochondria Different-Phenotype (%)", "setting": "[3]", "result": "28% and 44%"}, {"measurement": "Population Mitotic Cells (%)", "setting": "[3]", "result": "72% and 53%"}, {"measurement": "Population Normal (%)", "setting": "[3]", "result": "93% and 92%"}, {"measurement": "Population Pyknosed Nuclei (%)", "setting": "[3]", "result": "12% and 7%"}, {"measurement": "Population Tubulin-Different-Phenotype (%)", "setting": "[3]", "result": "22% and 18%"}, {"measurement": "Total Cell Count", "setting": "[3]", "result": "595 and 447"}, {"measurement": "Population Apoptotic (%)", "setting": "[4]", "result": "35% and 61%"}, {"measurement": "Population Fragmented Nuclei (%)", "setting": "[4]", "result": "7% and 13%"}, {"measurement": "Population Healthy Nuclei (%)", "setting": "[4]", "result": "78% and 79%"}, {"measurement": "Population Hoechst High Intensity Objects (%)", "setting": "[4]", "result": "4% and 7%"}, {"measurement": "Population Membrane Permeable-Phenotype (%)", "setting": "[4]", "result": 0, "unit": "%"}, {"measurement": "Population Mitochondria Different-Phenotype (%)", "setting": "[4]", "result": "44% and 39%"}, {"measurement": "Population Mitotic Cells (%)", "setting": "[4]", "result": "64% and 38%"}, {"measurement": "Population Normal (%)", "setting": "[4]", "result": "95% and 92%"}, {"measurement": "Population Pyknosed Nuclei (%)", "setting": "[4]", "result": "13% and 7%"}, {"measurement": "Population Tubulin-Different-Phenotype (%)", "setting": "[4]", "result": "27% and 11%"}, {"measurement": "Total Cell Count", "setting": "[4]", "result": "506 and 425"}, {"measurement": "Population Apoptotic (%)", "setting": "[5]", "result": "18% and 32%"}, {"measurement": "Population Fragmented Nuclei (%)", "setting": "[5]", "result": 11, "unit": "%"}, {"measurement": "Population Healthy Nuclei (%)", "setting": "[5]", "result": "81% and 80%"}, {"measurement": "Population Hoechst High Intensity Objects (%)", "setting": "[5]", "result": "3% and 4%"}, {"measurement": "Population Membrane Permeable-Phenotype (%)", "setting": "[5]", "result": 0, "unit": "%"}, {"measurement": "Population Mitochondria Different-Phenotype (%)", "setting": "[5]", "result": "20% and 22%"}, {"measurement": "Population Mitotic Cells (%)", "setting": "[5]", "result": "81% and 67%"}, {"measurement": "Population Normal (%)", "setting": "[5]", "result": "96% and 95%"}, {"measurement": "Population Pyknosed Nuclei (%)", "setting": "[5]", "result": "6% and 7%"}, {"measurement": "Population Tubulin-Different-Phenotype (%)", "setting": "[5]", "result": "13% and 12%"}, {"measurement": "Total Cell Count", "setting": "[5]", "result": "946 and 572"}, {"measurement": "Population Apoptotic (%)", "setting": "[6]", "result": "30% and 37%"}, {"measurement": "Population Fragmented Nuclei (%)", "setting": "[6]", "result": "18% and 14%"}, {"measurement": "Population Healthy Nuclei (%)", "setting": "[6]", "result": "74% and 79%"}, {"measurement": "Population Hoechst High Intensity Objects (%)", "setting": "[6]", "result": "5% and 2%"}, {"measurement": "Population Membrane Permeable-Phenotype (%)", "setting": "[6]", "result": 0, "unit": "%"}, {"measurement": "Population Mitochondria Different-Phenotype (%)", "setting": "[6]", "result": "24% and 27%"}, {"measurement": "Population Mitotic Cells (%)", "setting": "[6]", "result": "69% and 62%"}, {"measurement": "Population Normal (%)", "setting": "[6]", "result": "94% and 97%"}, {"measurement": "Population Pyknosed Nuclei (%)", "setting": "[6]", "result": "6% and 5%"}, {"measurement": "Population Tubulin-Different-Phenotype (%)", "setting": "[6]", "result": "14% and 12%"}, {"measurement": "Total Cell Count", "setting": "[6]", "result": "753 and 616"}]}]}
